Measured values published in ChEMBL document CHEMBL5036319, “Discovery of Novel Benzothiazepinones as Irreversible Covalent Glycogen Synthase Kinase 3β Inhibitors for the Treatment of Acute Promyelocytic Leukemia” (J Med Chem, 2021).
pIC50: −log10 of the molar value. Active and inactive are the calls of the source. The rule behind the calls is not given here.

Key:
[1] = tested on: NB-4; assay: Cytotoxicity against human NB-4 cells assessed as reduction in cell viability measured after 24 hrs by CCK-8 assay; type: functional, cell-based; conditions: NB-4, 24 h
Procedure, shortened: (§1)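 Cells were grown in RPMI-1640 or high-glucose DMEM with 10% FBS at 37 °C, 5% CO2, and seeded at 3 × 10^4 cells/well. Exposure was 24 h across serial concentrations (0−1000 μM in the screen). […] Three independent experiments, mean ± SEM.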

[2] = tested on: Raji; assay: Cytotoxicity against human Raji cells assessed as reduction in cell viability measured after 24 hrs by CCK-8 assay; type: functional, cell-based; procedure, shortened: as §1
[3] = Cytotoxicity against human L02 assessed as cell viability at 100 uM incubated for 24 hrs by CCK-8 assay relative to control; type: cell-based; conditions: L02 cells, read-out: Activity
Procedure, shortened: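 HUVEC and LO2 normal cells were cultured in RPMI-1640 or DMEM with 10% FBS at 37 °C, 5% CO2, and seeded at 3 × 10^4 cells/well. They were exposed for 24 h to graded concentrations. CCK-8 incubation was 3 h at 37 °C, with A450 read and viability expressed versus untreated control. Three independent experiments, mean ± SEM.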

[4] = Induction in caspase-mediated apoptosis in human NB-4 cells assessed as viable cells at 12.5 uM incubated for 24 hrs by Annexin V-FITC/propidium iodide staining based flow cytometry analysis (reference value: 96.6%); type: functional; conditions: read-out: Activity
[5] = Induction in caspase-mediated apoptosis in human NB-4 cells assessed as viable cells at 50 uM incubated for 24 hrs by Annexin V-FITC/propidium iodide staining based flow cytometry analysis (reference value: 96.6%); type: functional; conditions: read-out: Activity
[6] = Induction in caspase-mediated apoptosis in human NB-4 cells assessed as necrotic cells at 50 uM incubated for 24 hrs by Annexin V-FITC/Propidium iodide staining based flow cytometry analysis (reference value: 0.352%); type: functional
[7] = Induction in caspase-mediated apoptosis in human NB-4 cells assessed as late apoptotic cells at 12.5 uM incubated for 24 hrs in presence of Z-VAD-FMK by Annexin V-FITC/propidium iodide staining based flow cytometry analysis (reference value: 1.15%); type: functional
[8] = Induction in caspase-mediated apoptosis in human NB-4 cells assessed as necrotic cells at 12.5 uM incubated for 24 hrs in presence of Z-VAD-FMK by Annexin V-FITC/propidium iodide staining based flow cytometry analysis (reference value: 0.167%); type: functional
[9] = Induction in caspase-mediated apoptosis in human NB-4 cells assessed as early apoptotic cells at 25 uM incubated for 24 hrs in presence of Z-VAD-FMK by Annexin V-FITC/propidium iodide staining based flow cytometry analysis (reference value: 1.84%); type: functional
[10] = Induction in caspase-mediated apoptosis in human NB-4 cells assessed as early apoptotic cells at 50 uM incubated for 24 hrs in presence of Z-VAD-FMK by Annexin V-FITC/propidium iodide staining based flow cytometry analysis (reference value: 1.84%); type: functional
[11] = Induction in caspase-mediated apoptosis in human NB-4 cells assessed as viable cells at 100 uM incubated for 24 hrs in presence of Z-VAD-FMK by Annexin V-FITC/propidium iodide staining based flow cytometry analysis (reference value: 96.8%); type: functional; conditions: read-out: Activity
[12] = Induction in caspase-mediated apoptosis in human NB-4 cells assessed as early apoptotic cells at 100 uM incubated for 24 hrs in presence of Z-VAD-FMK by Annexin V-FITC/propidium iodide staining based flow cytometry analysis (reference value: 1.84%); type: functional
[13] = Induction in caspase-mediated apoptosis in human NB4-DR1 cells assessed as viable cells at 12.5 uM incubated for 24 hrs by Annexin V-FITC/propidium iodide staining based flow cytometry analysis (reference value: 96.9%); type: functional; conditions: read-out: Activity
[14] = Induction in caspase-mediated apoptosis in human NB4-DR1 cells assessed as viable cells at 25 uM incubated for 24 hrs by Annexin V-FITC/propidium iodide staining based flow cytometry analysis (reference value: 96.9%); type: functional; conditions: read-out: Activity
[15] = Induction in caspase-mediated apoptosis in human NB4-DR1 cells assessed as early apoptotic cells at 25 uM incubated for 24 hrs by Annexin V-FITC/propidium iodide staining based flow cytometry analysis (reference value: 1.43%); type: functional
[16] = Induction in caspase-mediated apoptosis in human NB4-DR1 cells assessed as necrotic cells at 25 uM incubated for 24 hrs by Annexin V-FITC/propidium iodide staining based flow cytometry analysis (reference value: 0.19%); type: functional
[17] = Induction in caspase-mediated apoptosis in human NB4-DR1 cells assessed as necrotic cells at 100 uM incubated for 24 hrs by Annexin V-FITC/propidium iodide staining based flow cytometry analysis (reference value: 0.19%); type: functional
[18] = Induction in caspase-mediated apoptosis in human NB4-DR1 cells assessed as early apoptosis cells at 50 uM incubated for 24 hrs in presence of Z-VAD-FMK by Annexin V-FITC/propidium iodide staining based flow cytometry analysis (reference value: 0.875%); type: functional
[19] = Induction in caspase-mediated apoptosis in human NB4-DR1 cells assessed as late apoptotic cells at 50 uM incubated for 24 hrs in presence of Z-VAD-FMK by Annexin V-FITC/propidium iodide staining based flow cytometry analysis (reference value: 2.54%); type: functional
[20] = AUCinfinity in ICR mouse at 15 mg/kg, ip administered as single dose measured upto 8 hrs by LC-MS/MS analysis; type: ADME, organism-based; set-up: route intraperitoneal, dose 15 mg/kg, time <=8; conditions: in vivo
Procedure, shortened: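 Male ICR mice (30 g) given a single i.p. bolus of 15 mg/kg in corn oil. Blood taken by orbital collection into K3EDTA tubes at 0.08, 0.17, 0.5, 1, 2, 4 and 8 h, three animals per time point, giving a composite profile. Plasma proteins were precipitated with acetonitrile and analysed by LC-MS/MS. Parameters were derived by non-compartmental analysis.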

[21] = Terminal half life in ICR mouse at 15 mg/kg, ip administered as single dose measured upto 8 hrs by LC-MS/MS analysis; type: ADME, organism-based; conditions: in vivo
Procedure, shortened: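 Male ICR mice (30 g) received a single 15 mg/kg i.p. bolus in corn oil. Orbital blood went into K3EDTA tubes at 0.08–8 h, three animals per time point (composite profile). Plasma was protein-precipitated with acetonitrile and analysed by LC–MS/MS; non-compartmental analysis.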

[22] = Toxicity in BALB/c mouse xenografted with human NB-4 cells assessed as body weight loss at 15 mg/kg/day, ip administered for 2 weeks; type: organism-based; conditions: in vivo, 336 h
Procedure, shortened: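 Female Balb/c nude mice (4 weeks old) injected subcutaneously in the right flank with 2 × 10^6 NB4 cells. At about 0.5 cm tumour diameter, mice were randomised (n = 5). Dosing was 15 mg/kg/d i.p. in corn oil, or corn-oil vehicle, daily for 2 weeks, with body weight recorded throughout; mean ± SEM.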

[23] = tested on: NB-4; assay: Antitumor activity against human NB-4 cells xenografted in BALB/c nude mouse assessed as reduction in tumor mass at 15 mg/kg/day, ip administered for 2 weeks; type: functional, organism-based
Procedure, shortened: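 Female Balb/c nude mice, 4 weeks old, received 2 × 10^6 NB4 cells s.c. in the right flank. Once tumours reached about 0.5 cm diameter, mice were randomised to corn-oil vehicle or drug in corn oil (n = 5). Dosing was 15 mg/kg/d i.p. once daily for 2 weeks. Caliper volume (length × width²)/2 was taken every other day, and tumours were excised and weighed at the end.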

- AUC [20]: 10838.33 ng·h/mL
- beta t1/2 [21]: 14.2 h
Structure (SMILES): C=CC(=O)N1C(=O)CC(c2ccc(F)cc2)Sc2ccccc21 (stereo not drawn)
- pIC50 [1]: 4.71
- pIC50 [2]: 4.55
- viability at 24 h, 100 µM [3]: > 70%
- viability at 12.5 µM [4]: 77%
- viability at 50 µM [5]: 14.2%
- Activity [6]: 4.51%
- Activity [7]: 7.39%
- Activity [8]: 1.59%
- Activity [9]: 7.42%
- Activity [10]: 8.18%
- viability at 100 µM [11]: 72.2%
- Activity [12]: 5.35%
- viability at 12.5 µM [13]: 92.2%
- viability at 25 µM [14]: 81.8%
- Activity [15]: 2.07%
- Activity [16]: 1.32%
- Activity [17]: 6.32%
- Activity [18]: 1.12%
- Activity [19]: 7.04%
- Activity [22]: Toxic
- Activity [23]: Active
